Assay results of several laboratories.
Each line is one published result; the experiments were not run side by side. pIC50: −log10 of the molar value.
Cell line: A549

| Structure (SMILES) | observed | method | time | pIC50 |
| --- | --- | --- | --- | --- |
| COc1cc2ncnc(Nc3ccc(F)c(Cl)c3)c2cc1NC(=O)N/N=C/c1cccn1CCCN(C)C | cell growth or viability | MTT | 72 h | 5.70 |
| Cc1ccc(-c2ccc(O)cc2)c(C(=C2C=CC(=O)C=C2)c2ccc(O)cc2)c1C#Cc1ccc(O)cc1 | cell growth or viability | MTT | 48 h | 4.75 |
| COc1cc(C=C(C(=O)/C=C/c2ccc(OC)c(OC)c2)C(=O)/C=C/c2ccc(OC)c(OC)c2)ccc1O | colony formation |  | 9 days | > 6.70 |
| COc1cc2ncnc(Nc3ccc(F)c(Cl)c3)c2cc1NC(=O)N/N=C/CN1CCCCC1 | cell growth or viability | MTT | 72 h | 5.25 |
| COc1ccccc1OCCNC[C@@H](O)COc1cccc2[nH]c3ccccc3c12 | cell growth or viability | CCK-8 |  | 4.63 |
| CC1=C(O)C(=O)C=C2C1=CC=C1[C@@]2(C)CC[C@@]2(C)[C@@H]3C[C@](C)(C(=O)OCCCCCCO)CC[C@]3(C)CC[C@]12C | cell growth or viability | MTT | 48 h | < 4.00 |
| CN1CCN(CCn2cccc2/C=N/NC(=O)Nc2cc3c(Nc4ccc(F)c(Cl)c4)ncnc3cc2O[C@H]2CCOC2)CC1 | cell growth or viability | MTT | 72 h | 5.52 |
| COCCCOc1ccnc(COc2ccc(NC(=O)Nc3ccc(OC)cc3)cc2)c1C | cell growth or viability | MTT | 72 h | 4.94 |
| COc1cc2ncnc(Nc3ccc(F)c(Cl)c3)c2cc1NC(=O)N/N=C/c1cccn1CCN1CCCCC1 | cell growth or viability | MTT | 72 h | 5.64 |
| O=C1NC(=NCc2cccs2)S/C1=C\c1ccc2ncccc2c1 | cell growth or viability |  |  | < 5.00 |
| COc1ccccc1CNCC(O)COc1cccc2[nH]c3ccccc3c12 (centres unmarked) | cell growth or viability | CCK-8 | 72 h | 4.86 |
| O=C1Nc2ccc(Br)cc2/C1=N/NC(=O)c1cc2ccccc2[nH]1 | cell growth or viability |  |  | 4.80 |
| COc1ccccc1NCC(O)COc1cccc2[nH]c3ccccc3c12 (centres unmarked) | cell growth or viability | CCK-8 | 72 h | 4.06 |
| CC1=C(O)C(=O)C=C2C1=CC=C1[C@@]2(C)CC[C@@]2(C)[C@@H]3C[C@](C)(C(=O)OCCCn4ccc5ccccc54)CC[C@]3(C)CC[C@]12C | cell growth or viability | MTT | 48 h | < 4.00 |
| O=C(NC(=S)NC1CCCCC1)c1ccc2ccccc2c1 | cell growth or viability |  | 48 h | 5.24 |
| Cc1ccc(NC(=O)NNC(=O)c2ccc(Nc3nccc(-c4cccnc4)n3)cc2)cc1 | cell growth or viability | MTT | 24 h | 5.08 |
| c1ccc2cc(-c3nnc(NC4CCCCC4)[nH]3)ccc2c1 | cell growth or viability |  | 48 h | 5.91 |
| COc1ccccc1/C=C/CNCC(O)COc1cccc2c1[nH]c1ccccc12 (centres unmarked) | cell growth or viability | CCK-8 | 72 h | 4.95 |
| C=CC(=O)Nc1cc(Nc2nc(N3CCc4sccc4C3)c3cccnc3n2)c(OC)cc1N1CCSCC1 | cell growth or viability | MTT |  | 4.62 |
| Brc1ccc(Nc2nc(NCc3ccccc3)nc(NCc3ccccc3)n2)cc1 | cell growth or viability | SRB | 72 h | 4.83 |
| Cn1c(=O)c2c(ncn2Cc2nnc(SCC(=O)Nc3ccc(Cl)c(Cl)c3)n2-c2ccccc2)n(C)c1=O | cell growth or viability | MTT |  | 4.09 |

| Structure (SMILES) | observed | method | time | pIC50 |
| --- | --- | --- | --- | --- |
| COCCCOc1ccnc(COc2ccc(NC(=O)Nc3cc(F)cc(F)c3)cc2)c1C | cell growth or viability | MTT | 72 h | 4.35 |
| COc1cc(N(C)CCN(C)C)c(NC(=O)/C=C/C(C)C)cc1Nc1nc(Nc2cnn(C)c2)c2sccc2n1 | cell growth or viability | MTT |  | 6.36 |
| O=C(/N=c1\scc(-c2ccccc2)n1C1CCCCC1)c1ccc2ccccc2c1 | cell growth or viability |  | 48 h | 4.79 |
| COc1ccc2c(c1)/C(=N/NC(=O)c1cc3ccccc3[nH]1)C(=O)N2 | cell growth or viability |  |  | 5.18 |
| Cc1ccc(C)n1-c1ccc(-c2nnc(-c3ccccc3Cl)[nH]2)cc1 | cell growth or viability | MTT | 72 h | 3.64 |
| CCOc1ccc(/C=C2\SC(=S)N(CC(=O)Nc3ccccc3)C2=O)cc1 | cell growth or viability | MTT |  | 4.99 |
| Cc1c(NC(=O)c2ccc(C(C)(C)C)cc2)cccc1-c1cn(C)c(=O)c(Nc2ccc(C(=O)N3CCOCC3)cc2)n1 | cell growth or viability |  |  | < 5.00 |
| COc1cc(-c2nc(C(=O)Nc3nnc(-c4cc5ccccc5n4C)s3)cc3c2[nH]c2ccccc23)cc(OC)c1OC | cell growth or viability | MTT | 72 h | 5.11 |
| C=C(Cl)C(=O)Nc1cc(Nc2nc(Nc3cnn(C)c3)c3sccc3n2)c(OC)cc1N1CCN(C)CC1 | cell growth or viability | MTT |  | 6.18 |
| COc1ccc(NC(=O)Nc2ccc(OCc3ncc(C)c(OC)c3C)cc2)cc1 | cell growth or viability | MTT | 72 h | 4.89 |
| Cc1ccc(-c2csc(Nc3ccc4c(O)ncnc4c3)n2)cc1 | cell growth or viability | MTT |  | 4.57 |
| CS(=O)(=O)c1ccc(-n2cc(/C=N/N=c3\[nH]c(-c4ccc([N+](=O)[O-])cc4)cs3)c(-c3ccc(Br)cc3)n2)cc1 | cell growth or viability | MTT | 48 h | 4.16 |
| Oc1ncnc2cc(Nc3nc(-c4ccc(Br)cc4)cs3)ccc12 | cell growth or viability | MTT |  | 4.64 |
| Nc1ccc(Cl)c[n+]1[Pt-2]([Cl])([Cl])[n+]1cc(Cl)ccc1N | cell growth or viability | MTT | 48 h | 5.20 |
| COc1cc2ncnc(Nc3ccc(F)c(Cl)c3)c2cc1NC(=O)N/N=C/c1cccn1CCN1CCCC1 | cell growth or viability | MTT | 72 h | 6.46 |
| COc1cc(N(C)CCN(C)C)c(NC(=O)C=C(C)C)cc1Nc1nc(Nc2cnn(C)c2)c2sccc2n1 | cell growth or viability | MTT |  | 5.81 |
| COc1cccc2c1C(=O)c1c(O)c3c(c(O)c1C2=O)C[C@@](O)(C(=O)CO)C[C@@H]3O[C@H]1C[C@H](N)[C@H](O)[C@H](C)O1 | cell growth or viability | MTT | 48 h | 5.62 |
| CNC(=O)c1cc(Oc2ccc(NC(=O)Nc3ccc(Cl)c(C(F)(F)F)c3)cc2)ccn1 | cell growth or viability | MTT | 72 h | 5.67 |
| C/C=C/C(=O)Nc1cc(Nc2nc(Nc3cnn(C)c3)c3sccc3n2)c(OC)cc1N(C)CCN(C)C | cell growth or viability | MTT |  | 4.59 |
| CNC(=O)c1cc(Oc2ccc(NC(=O)Nc3ccc(Cl)c(C(F)(F)F)c3)cc2)ccn1 | cell growth or viability | MTT | 24 h | < 4.40 |
